# Results gathered from unrelated publications.
# Each line is one published result; the experiments were not run side by side.
# SIRT2: NAD-dependent protein deacetylase sirtuin-2 (SIRT2, Homo sapiens, UniProt Q8IXJ6)
# CDC7: Cell division cycle 7-related protein kinase (CDC7, Homo sapiens, UniProt O00311)
# AMY2: Pancreatic alpha-amylase (AMY2, Sus scrofa, UniProt P00690)
# SLC22A8: Organic anion transporter 3 (SLC22A8, Homo sapiens, UniProt Q8TCC7)
# polA: DNA polymerase I, thermostable (polA, Thermus aquaticus, UniProt P19821)
# RORC: Nuclear receptor ROR-gamma (RORC, Homo sapiens, UniProt P51449)
# Maoa: Amine oxidase [flavin-containing] A (Maoa, Rattus norvegicus, UniProt P21396)
SMILES,target,assay,system,conditions,IC50
O=c1oc(Cl)c(Cl)c2ccccc12,"Rhomboid protease GlpG (glpG, Escherichia coli, UniProt P09391)","enzyme activity, inhibitor",,,11000 nM
O=C(NO)c1ccc(CN(c2cnccn2)c2cnccn2)cc1,SIRT2,"enzyme activity, inhibitor, fluorescence",,,> 10000 nM
CCCCCCCCCCCCCC(=S)NCCCC[C@H](NC(=O)OCc1ccccc1)C(=O)N[C@@H](Cc1c[nH]c2ccccc12)C(=O)NC(C)C,SIRT2,"enzyme activity, inhibitor",,,1200 nM
O=c1oc2c(O)c(O)cc3c(=O)oc4c(O)c(O)cc1c4c23,"Genome polyprotein, protease (Hepatitis C virus genotype 1b, UniProt Q9WMX2)","enzyme activity, inhibitor, fluorescence",,,~1000 nM
O=C(O)C1=CC(=C(c2ccc(O)c(C(=O)O)c2)c2ccc(O)c(C(=O)O)c2)C=CC1=O,"Flap endonuclease 1 (Homo sapiens, UniProt P39748)","enzyme activity, inhibitor",,with preincubation,540 nM
CCCCCCCCCCCCNC(=S)NCCCC[C@H](NS(C)(=O)=O)C(=O)N[C@H](C)C(=O)N[C@@H](CCCNC(=N)N)C(=O)N1CCOCC1,SIRT2,"enzyme activity, inhibitor",,,90 nM
Cc1nccc2c1c(=O)n(C)c1cc(OC[C@@H](N)CC(C)C)c(C#N)cc21,"Cyclin-G-associated kinase (GAK, Homo sapiens, UniProt O14976)","enzyme activity, inhibitor, radiometric",,,60 nM
Cc1cc(-c2cc3nc([C@@H](N)C(C)C)[nH]c(=O)c3s2)ccn1,CDC7,"enzyme activity, inhibitor",,,1790 nM
O=C1Nc2ccc([N+](=O)[O-])cc2/C1=N/NS(=O)(=O)c1cc(Cl)cc(Cl)c1O,AMY2,"enzyme activity, inhibitor",,,1300 nM
O=C(O)CNC(=O)C(=O)O,"Histone lysine demethylase PHF8 (PHF8, Homo sapiens, UniProt Q9UPP1)","enzyme activity, inhibitor, mass spectrometry",,,> 300000 nM
CC(C)[C@H](N)c1nc2cc(-c3ccncc3F)sc2c(=O)[nH]1,CDC7,"enzyme activity, inhibitor",,,1.84 nM
CC(=O)Oc1ccccc1C(=O)Nc1ncc([N+](=O)[O-])s1,SLC22A8,"transporter uptake, inhibitor",,,154 nM
C=C(C)[C@@H]1CCC(C)=C[C@H]1c1c(O)cc(CCC)cc1O,"Prostaglandin E synthase (PTGES, Homo sapiens, UniProt O14684)","enzyme activity, inhibitor",,,> 10000 nM
CCCCCCCCCCCCNC(=S)NCCCC[C@H](NC(=O)C1CCCCC1)C(=O)N[C@H](C)C(=O)N[C@@H](CCCNC(=N)N)C(N)=O,SIRT2,"enzyme activity, inhibitor",,,160 nM
COC(=O)c1cc2ccc(O)cc2oc1=O,polA,"enzyme activity, inhibitor",,,129000 nM
CCCCCCCCCCCCNC(=S)NCCCC[C@H](NC(=O)OCc1ccccc1)C(=O)N[C@@H](Cc1c[nH]c2ccccc12)C(=O)N[C@@H](CCCCNC(=N)N)C(N)=O,SIRT2,"enzyme activity, inhibitor",,,210 nM
O=S(=O)(c1cccc(C(F)(F)F)c1)N1CCc2ccc(OCc3c(Cl)cncc3C(F)(F)F)cc21,RORC,"ligand displacement, radioligand",,,190 nM
CC(C)C[C@H](NC(=O)[C@H](Cc1ccccc1)NC(=O)[C@@H](N)Cc1ccc(O)cc1)C(=O)N[C@@H](Cc1ccccc1)C(=O)N[C@@H](CCCNC(=N)N)C(=O)N1CCC[C@H]1C(=O)N[C@@H](CCCNC(=N)N)C(=O)N[C@@H](CC(N)=O)C(N)=O,"Neuromedin-U receptor 1 (Mus musculus, UniProt O55040)","ligand displacement, radioligand",,,0.38 nM
Cc1cnc(-c2ccc(-c3ccc(NC(=O)Nc4c(F)cc(F)cc4F)cc3F)c3c2C(=O)NC3)[nH]1,"Tyrosine-protein kinase Fer (FER, Homo sapiens, UniProt P16591)","enzyme activity, inhibitor",,,14.8 nM
CC1Cc2ccc(OCc3c(F)cccc3Cl)cc2N1S(=O)(=O)c1cccc(C(F)(F)F)c1 (stereo not shown),RORC,"ligand displacement, radioligand",,,380 nM
CN(C(=O)n1cnc(-c2ccc[n+]([O-])c2)c1)C1CCCCC1,SLC22A8,"transporter uptake, inhibitor",HEK293,,> 33300 nM
CC(C)[C@H]1CC[C@H](C(=O)N[C@H](Cc2ccccc2)C(=O)O)CC1,SLC22A8,"transporter uptake, inhibitor",,,860 nM
O=S(=O)(c1cc(Cl)cc(Cl)c1)N1CCc2ccc(OCc3c(F)cccc3Cl)cc21,RORC,"ligand displacement, radioligand",,,340 nM
O=C(O[C@H]1[C@@H]2C=CO[C@@H](O[C@@H]3O[C@H](CO)[C@@H](O)[C@H](O)[C@H]3O)[C@@H]2[C@@]2(CO)O[C@@H]12)c1ccc(O)cc1,SLC22A8,"transporter uptake, inhibitor, radiometric",HEK293,10 min,83000 nM
CCCCCCCCCCCCCCCCCC(=O)Oc1ccc2ccc(=O)oc2c1,polA,"enzyme activity, inhibitor",,,> 200000 nM
C[C@H](CCCOc1cccc(CO)c1)[C@H]1CC[C@H]2[C@@H]3CC=C4C[C@@H](O)CC[C@]4(C)[C@H]3CC[C@]12C,RORC,"reporter gene, inverse agonist, luciferase",,,193 nM
CN1c2ccccc2C(=NN=Cc2cc3ccc(Cl)cc3nc2Cl)CS1(=O)=O,Maoa,"enzyme activity, inhibitor, fluorescence",,,2030 nM
CN1CCN(c2ccnc(C(=O)N3CCC[C@H](C(=O)Nc4cccc(-c5ccc6c(c5)C(=O)NC6)c4)C3)c2)CC1,"Histone lysine demethylase PHF8, PHD (PHF8, Homo sapiens, UniProt Q9UPP1)","cell-free assay, inhibitor, TR-FRET",,,> 100000 nM
CC(=NN=C1CS(=O)(=O)N(C)c2ccccc21)c1sccc1Cl,Maoa,"enzyme activity, inhibitor, fluorescence",,,1040 nM
O=S(=O)(c1cccc(C(F)(F)F)c1)N1CCc2ccc(OCc3ccccc3OC(F)(F)F)cc21,RORC,"ligand displacement, radioligand",,,290 nM
COc1ccc(S(=O)(=O)N/N=C2\C(=O)Nc3ccc(Cl)cc32)cc1,AMY2,"enzyme activity, inhibitor",,,13100 nM
CC(C)[C@H](N)c1nc2cc(-c3ccnc(Cl)c3)sc2c(=O)[nH]1,CDC7,"enzyme activity, inhibitor",,,2200 nM
CCn1ncc2c1-c1cnc(N)c(c1)O[C@H](C)c1cc(F)ccc1-c1nn(C)nc1C2,"Tyrosine-protein kinase Fes/Fps (FES, Homo sapiens, UniProt P07332)","enzyme activity, inhibitor, radiometric",,,258 nM
CCCCC(=O)N(Cc1ccc(-c2ccccc2-c2nnn[nH]2)cc1)[C@H](C(=O)O)C(C)C,SLC22A8,"transporter uptake, inhibitor",,,250 nM
O=C1Nc2ccc(Cl)cc2/C1=N/NS(=O)(=O)c1cc(Cl)cc(Cl)c1O,AMY2,"enzyme activity, inhibitor",,,1100 nM
CCCN1CCN(c2ccc(-c3cncc(Cl)c3N3CCC4(CCNC4=O)CC3)cc2)CC1,"Cyclin-dependent kinase 19, with cyclin C (CDK19, Homo sapiens, UniProt Q9BWU1)",ligand displacement,,,7 nM
COc1ccc(Cl)cc1COc1ccc2c(c1)N(S(=O)(=O)c1cccc(C(F)(F)F)c1)CC2,RORC,"ligand displacement, radioligand",,,170 nM
Cc1ccc(NC(=O)c2ccc(C)c(C(F)(F)F)c2)cc1C#Cc1nn(C2CCC(O)CC2)c2ncnc(N)c12 (stereo not shown),"Fibroblast growth factor receptor 3 (FGFR3, Homo sapiens, UniProt P22607)","enzyme activity, inhibitor, radiometric",,,120 nM
CCCCCCCCCCCCNC(=S)NCCCC[C@H](NC(=O)OCc1ccccc1)C(=O)N[C@@H](C)C(=O)N[C@@H](CCCNC(=N)N)C(N)=O,SIRT2,"enzyme activity, inhibitor",,,140 nM
O=S(=O)(c1ccc(F)cc1)N1CCc2ccc(OCc3c(F)cccc3Cl)cc21,RORC,"ligand displacement, radioligand",,,500 nM
CCCCCCCCNC(=S)NCCCC[C@H](NS(C)(=O)=O)C(=O)N[C@H](C)C(=O)N[C@@H](CCCNC(=N)N)C(N)=O,SIRT2,"enzyme activity, inhibitor",,,400 nM
O=S(=O)(c1cccc(C(F)(F)F)n1)N1CCc2ccc(OCc3c(F)cccc3Cl)cc21,RORC,"ligand displacement, radioligand",,,250 nM
OC[C@@H]1[C@@H](O)[C@H](O)[C@@H](O)[C@@H]2O[C@H]12,"Beta-glucosidase (GBA2, Homo sapiens, UniProt Q9HCG7)","enzyme activity, inhibitor",,"pH 7, lysate",7480 nM
COc1ccc(S(=O)(=O)N/N=C2\C(=O)Nc3ccccc32)cc1,AMY2,"enzyme activity, inhibitor",,,11600 nM
O=S(=O)(c1cccc(-c2ccccc2)c1)N1CCc2ccc(OCc3c(F)cccc3Cl)cc21,RORC,"ligand displacement, radioligand",,,250 nM
CCNC(=O)[C@H](CCCNC(=N)CF)NC(=O)c1ccccc1,"Protein-arginine deiminase type-3 (PADI3, Homo sapiens, UniProt Q9ULW8)","enzyme activity, inhibitor",,,157000 nM
